Assay results from ChEMBL document CHEMBL4732078 (Eur J Med Chem, 2021).
One block for each molecule: values may come before it. Active and inactive are the calls of the source. The calls are words filed in the database; no cut-off is given here.

Tests used:
SJRH30 = experiment: Antiproliferative activity against human Rh30 cells assessed as reduction in cell viability after 72 hrs by sulforhodamine B assay; format: functional, cell-based; conditions: SJRH30, 72 h
In short: (§1)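 SRB assay. Exponentially growing cells seeded at 3000–5000/well, compounds added serially diluted after 24 h, cultured 72 h. Cells fixed with 10% TCA, stained with SRB, dye dissolved in 10 mM Tris-HCl, absorbance read at 560 nm. Inhibition = (ODcontrol − ODtreated)/ODcontrol × 100%. IC50 is the mean of at least three independent tests.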

[1] = molecular target: Phosphatidylinositol 4,5-bisphosphate 3-kinase catalytic subunit alpha isoform (Homo sapiens, UniProt P42336); experiment: Inhibition of human PI3Kalpha using PIP2 as substrate in presence of ATP measured after 30 mins by HTRF assay
In short: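 HTRF kit assay. Enzyme incubated with 10 μM PIP2; reaction started by adding ATP and run 30 min at room temperature, then stop solution and detection mix added and luminescence read. Compounds kept as 10 mM DMSO stocks.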

NCI-H460 = experiment: Antiproliferative activity against human NCI-H460 cells assessed as reduction in cell viability after 72 hrs by sulforhodamine B assay; format: functional, cell-based; conditions: NCI-H460, 72 h; in short: as §1
NCI-H358 = experiment: Antiproliferative activity against human NCI-H358 cells assessed as reduction in cell viability after 72 hrs by sulforhodamine B assay; format: functional, cell-based; conditions: NCI-H358, 72 h; in short: as §1
NCI-H226 = experiment: Antiproliferative activity against human H226 cells assessed as reduction in cell viability after 72 hrs by sulforhodamine B assay; format: functional, cell-based; conditions: NCI-H226, 72 h; in short: as §1
NCI-H522 = experiment: Antiproliferative activity against human NCI-H522 cells assessed as reduction in cell viability after 72 hrs by sulforhodamine B assay; format: functional, cell-based; conditions: NCI-H522, 72 h; in short: as §1
Calu-3 = experiment: Antiproliferative activity against human Calu3 cells assessed as reduction in cell viability after 72 hrs by sulforhodamine B assay; format: functional, cell-based; conditions: Calu-3, 72 h; in short: as §1
NCI-H1975 = experiment: Antiproliferative activity against human NCI-H1975 cells assessed as reduction in cell viability after 72 hrs by sulforhodamine B assay; format: functional, cell-based; conditions: NCI-H1975, 72 h; in short: as §1
A549 = experiment: Antiproliferative activity against human A549 cells assessed as reduction in cell viability after 72 hrs by sulforhodamine B assay; format: functional, cell-based; conditions: A549, 72 h; in short: as §1
NCI-H1650 = experiment: Antiproliferative activity against human NCI-H1650 cells assessed as reduction in cell viability after 72 hrs by sulforhodamine B assay; format: functional, cell-based; conditions: NCI-H1650, 72 h; in short: as §1
NCI-H23 = experiment: Antiproliferative activity against human NCI-H23 cells assessed as reduction in cell viability after 72 hrs by sulforhodamine B assay; format: functional, cell-based; conditions: NCI-H23, 72 h; in short: as §1
[2] = Inhibition of human PI3Kgamma R459Q mutant using PIP2 as substrate in presence of ATP measured after 30 mins by HTRF assay
[3] = Inhibition of human PI3K p110alpha H1047R mutant/p85alpha using PIP2 as substrate incubated for 30 mins in presence of ATP by HTRF assay
SK-OV-3 = experiment: Antiproliferative activity against human SK-OV-3 cells assessed as reduction in cell viability after 72 hrs by sulforhodamine B assay; format: functional, cell-based; in short: as §1
BT-474 = experiment: Antiproliferative activity against human BT-474 cells assessed as reduction in cell viability after 72 hrs by sulforhodamine B assay; format: functional, cell-based; in short: as §1
HCC1954 = experiment: Antiproliferative activity against human HCC1954 cells assessed as reduction in cell viability after 72 hrs by sulforhodamine B assay; format: functional, cell-based; in short: as §1
SK-BR-3 = experiment: Antiproliferative activity against human SK-BR-3 cells assessed as reduction in cell viability after 72 hrs by sulforhodamine B assay; format: functional, cell-based; in short: as §1
T47D = experiment: Antiproliferative activity against human T47D cells assessed as reduction in cell viability after 72 hrs by sulforhodamine B assay; format: functional, cell-based; in short: as §1
PC-3 = experiment: Antiproliferative activity against human PC-3 cells assessed as reduction in cell viability after 72 hrs by sulforhodamine B assay; format: functional, cell-based; in short: as §1
ZR-75-1 = experiment: Antiproliferative activity against human ZR-75-1 cells assessed as reduction in cell viability after 72 hrs by sulforhodamine B assay; format: functional, cell-based; in short: as §1
MCF7 = experiment: Antiproliferative activity against human MCF7 cells assessed as reduction in cell viability after 72 hrs by sulforhodamine B assay; format: functional, cell-based; in short: as §1
MDA-MB-231 = experiment: Antiproliferative activity against human MDA-MB-231 cells assessed as reduction in cell viability after 72 hrs by sulforhodamine B assay; format: functional, cell-based; in short: as §1
LoVo = experiment: Antiproliferative activity against human LoVo cells assessed as reduction in cell viability after 72 hrs by sulforhodamine B assay; format: functional, cell-based; in short: as §1

Sequence of Phosphatidylinositol 4,5-bisphosphate 3-kinase catalytic subunit alpha isoform (P42336 whole entry, canonical isoform): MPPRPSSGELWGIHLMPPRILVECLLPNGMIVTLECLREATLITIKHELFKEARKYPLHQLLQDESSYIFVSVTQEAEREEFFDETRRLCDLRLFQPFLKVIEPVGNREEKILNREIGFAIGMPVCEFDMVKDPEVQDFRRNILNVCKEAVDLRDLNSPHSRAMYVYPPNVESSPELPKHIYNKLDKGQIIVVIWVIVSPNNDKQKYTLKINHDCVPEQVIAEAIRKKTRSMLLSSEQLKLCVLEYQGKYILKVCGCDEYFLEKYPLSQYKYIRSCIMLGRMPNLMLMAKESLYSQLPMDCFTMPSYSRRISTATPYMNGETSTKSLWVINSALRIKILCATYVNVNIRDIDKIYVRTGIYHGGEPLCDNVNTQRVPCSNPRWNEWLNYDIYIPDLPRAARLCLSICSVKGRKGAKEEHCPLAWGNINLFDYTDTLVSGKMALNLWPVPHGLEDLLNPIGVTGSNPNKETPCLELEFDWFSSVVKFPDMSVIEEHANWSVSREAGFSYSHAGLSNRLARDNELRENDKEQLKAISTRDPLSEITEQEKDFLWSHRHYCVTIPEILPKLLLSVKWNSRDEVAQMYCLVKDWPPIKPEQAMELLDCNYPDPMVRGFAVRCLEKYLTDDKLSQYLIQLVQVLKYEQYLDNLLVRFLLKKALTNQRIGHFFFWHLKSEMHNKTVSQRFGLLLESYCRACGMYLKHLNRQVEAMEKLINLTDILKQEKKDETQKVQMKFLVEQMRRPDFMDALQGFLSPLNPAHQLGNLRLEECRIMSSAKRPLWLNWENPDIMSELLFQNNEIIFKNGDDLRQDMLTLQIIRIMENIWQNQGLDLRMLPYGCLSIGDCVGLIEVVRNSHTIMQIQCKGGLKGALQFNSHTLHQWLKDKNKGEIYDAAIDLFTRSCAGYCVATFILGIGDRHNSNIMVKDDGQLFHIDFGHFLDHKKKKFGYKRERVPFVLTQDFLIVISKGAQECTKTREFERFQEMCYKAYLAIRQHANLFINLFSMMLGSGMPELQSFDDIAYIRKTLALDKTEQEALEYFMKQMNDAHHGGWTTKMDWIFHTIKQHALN

IC50 [1]: 19.9 nM
SMILES: C=CC(=O)Nc1cc(C(F)(F)F)c(-c2nc(N3CCOCC3)c3cc(CN4CCN(S(C)(=O)=O)CC4)cn3n2)cn1
IC50 (SJRH30): 710 nM

IC50 [1]: 39.6 nM
SMILES: CN(C)C1CCN(C(=O)c2ccc(NC(=O)Nc3ccc(-c4nc(N5CCOCC5)c5cc(CN6CCN(S(C)(=O)=O)CC6)cn5n4)cc3)cc2)CC1
IC50 (SJRH30): 80 nM

IC50 (NCI-H460): 897 nM
IC50 (NCI-H358): 1290 nM
IC50 [1]: 105 nM
IC50 (NCI-H226): 1080 nM
IC50 (NCI-H522): 1020 nM
IC50 (Calu-3): 2360 nM
IC50 (NCI-H1975): 460 nM
IC50 (A549): 1640 nM
IC50 (NCI-H1650): 2300 nM
IC50 (NCI-H23): 695 nM
SMILES: CS(=O)(=O)N1CCN(Cc2cc3c(N4CCOCC4)nc(-c4ccc(NC(=O)Nc5ccc(F)cc5)cc4)nn3c2)CC1
IC50 (SJRH30): 230 nM

IC50 (NCI-H460): 293 nM
IC50 (NCI-H358): 187 nM
IC50 [1]: 41.1 nM
IC50 (NCI-H226): 106 nM
IC50 (NCI-H522): 751 nM
IC50 (Calu-3): 790 nM
IC50 (NCI-H1975): 25 nM
IC50 (A549): 144 nM
IC50 (NCI-H1650): 344 nM
IC50 (NCI-H23): 52 nM
SMILES: CN1CCN(C(=O)c2ccc(NC(=O)Nc3ccc(-c4nc(N5CCOCC5)c5cc(CN6CCN(S(C)(=O)=O)CC6)cn5n4)cc3)cc2)CC1
IC50 (SJRH30): 70 nM

SMILES: CS(=O)(=O)N1CCN(Cc2cc3c(N4CCOCC4)nc(-c4cnc(NC(=O)Oc5ccccc5)cc4C(F)(F)F)nn3c2)CC1
IC50 (SJRH30): 5070 nM
IC50 [1]: 44.4 nM

IC50 [1]: 55.4 nM
SMILES: CS(=O)(=O)N1CCN(Cc2cc3c(N4CCOCC4)nc(-c4cnc(N)cc4C(F)(F)F)nn3c2)CC1
IC50 (SJRH30): 880 nM

IC50 [1]: 21 nM
SMILES: CCOC(=O)Nc1cc(C(F)(F)F)c(-c2nc(N3CCOCC3)c3cc(CN4CCN(S(C)(=O)=O)CC4)cn3n2)cn1
IC50 (SJRH30): 3270 nM

IC50 [1]: 41.7 nM
SMILES: CCNC(=O)Nc1cc(C(F)(F)F)c(-c2nc(N3CCOCC3)c3cc(CN4CCN(S(C)(=O)=O)CC4)cn3n2)cn1
IC50 (SJRH30): 390 nM

IC50 [1]: 17.7 nM
SMILES: CS(=O)(=O)N1CCN(Cc2cc3c(N4CCOCC4)nc(-c4cnc(NC(=O)Nc5ccc(F)cc5)cc4C(F)(F)F)nn3c2)CC1
IC50 (SJRH30): 180 nM

IC50 [1]: 23.6 nM
SMILES: CNC(=O)Nc1cc(C(F)(F)F)c(-c2nc(N3CCOCC3)c3cc(CN4CCN(S(C)(=O)=O)CC4)cn3n2)cn1
IC50 (SJRH30): 150 nM

IC50 [1]: 50.5 nM
SMILES: C[C@H]1COCCN1c1nc(-c2cnc(N)cc2C(F)(F)F)nn2cc(CN3CCN(S(C)(=O)=O)CC3)cc12
IC50 (SJRH30): 970 nM

IC50 [1]: 244 nM
SMILES: CS(=O)(=O)N1CCN(Cc2cc3c(N4CC5CCC(C4)O5)nc(-c4cnc(N)cc4C(F)(F)F)nn3c2)CC1
IC50 (SJRH30): 1780 nM

IC50 [1]: 67.5 nM
SMILES: CN(C)C(=O)c1ccc(NC(=O)Nc2ccc(-c3nc(N4CCOCC4)c4cc(CN5CCN(S(C)(=O)=O)CC5)cn4n3)cc2)cc1
IC50 (SJRH30): 90 nM

IC50 [2]: 1670 nM
IC50 [3]: 10.9 nM
SMILES: Cc1nc(NC(=O)N2CCC[C@H]2C(N)=O)sc1-c1ccnc(C(C)(C)C(F)(F)F)c1 [ALPELISIB]
IC50 (SJRH30): 7600 nM

IC50 (NCI-H460): 1260 nM
IC50 (NCI-H358): 1330 nM
IC50 (NCI-H226): 5910 nM
IC50 (NCI-H522): 2140 nM
IC50 (Calu-3): 2870 nM
IC50 (NCI-H1975): 703 nM
IC50 (A549): 2480 nM
IC50 (NCI-H1650): 4730 nM
IC50 (NCI-H23): 936 nM
SMILES: CS(=O)(=O)N1CCN(Cc2cc3nc(-c4cccc5[nH]ncc45)nc(N4CCOCC4)c3s2)CC1 [PICTILISIB]
Activity (SK-OV-3): Active
Activity (BT-474): Active
Activity (HCC1954): Active
Activity (SK-BR-3): Active
IC50 (SJRH30): 478 nM
Activity (T47D): Active
Activity (PC-3): Active
Activity (ZR-75-1): Active
Activity (MCF7): Active
Activity (MDA-MB-231): Active
Activity (LoVo): Active
